50 compounds from ChEMBL document CHEMBL1681637, “Synthesis and antitubercular activity of monocyclic nitroimidazoles: insights from econazole” (Bioorg Med Chem Lett, 2011) can be followed below.

Experiment [1] has as its system Vero. The experiment in a line: Cytotoxicity against african green monkey Vero cells by MTT assay. Conditions: Chlorocebus sabaeus. Format: cell-based. In short, it runs like this: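 Vero cells were exposed to compound stocks made in DMSO and serially diluted 2-fold in RPMI 1640 medium. The top test concentration varied between compounds because of limited solubility. MTT read-out followed the kit manufacturer's protocol.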
(In general: Tetrazolium dyes change colour on reduction, which living cells bring about.)

Experiment [2] relates to Candida albicans. The experiment in a line: Antifungal activity against Candida albicans ATCC 90027 after 48 hrs by broth microdilution method. Format: functional. Conditions: ATCC 90027, 48 h. For orientation: Broth dilution looks for growth in wells or tubes with falling amounts of substance.

In brackets after ≈: the same amount, converted by molar mass.

Broadly, the IC50 is the concentration that gives 50% inhibition. As usually defined, the MIC is the smallest concentration in the dilution series that meets the test's criterion for growth inhibition. As to `O=[N+]([O-])c1cn(CC(O)c2ccc(Cl)cc2)c(Br)n1` (racemic), in experiment [1], the half-inhibitory concentration (IC50) is over 100 µg/mL. In experiment [2], this compound gave an MIC of over 256 µg/mL.

As for `O=[N+]([O-])c1cn(CC(O)c2ccc(Cl)cc2Cl)cn1` (racemic), the half-maximal inhibitory concentration (IC50) in experiment [1] is over 250 µg/mL. Further, in experiment [2], the MIC was over 256 µg/mL.

Compound `Cc1nc([N+](=O)[O-])cn1CC(O)c1ccc(Cl)cc1Cl` (racemic) had a half-inhibitory concentration (IC50) in experiment [1] of over 250 µg/mL. The same compound yielded an MIC in experiment [2] of over 256 µg/mL.

In turn, `O=[N+]([O-])c1cn(CC(O)c2ccc(Cl)cc2Cl)c(Br)n1` (racemic) yielded an IC50 in experiment [1] of 100 µg/mL (≈ 262 µM). Besides, the MIC in experiment [2] is over 256 µg/mL.

The compound `O=[N+]([O-])c1cn(CC(O)c2ccc(F)cc2F)cn1` (racemic) returned a half-maximal inhibitory concentration (IC50) in experiment [1] of 292 µg/mL (≈ 1080 µM). In addition, in experiment [2], the MIC was over 256 µg/mL.

In experiment [1], `O=[N+]([O-])c1cn(CC(O)c2ccc(F)cc2F)c(Br)n1` (racemic) came in with an IC50 of over 200 µg/mL. This compound returned a minimal inhibitory concentration (MIC) in experiment [2] of over 256 µg/mL.

In the case of `O=[N+]([O-])c1cn(CC(O)c2ccc(F)cc2)c(Br)n1` (racemic), the IC50 in experiment [1] was over 100 µg/mL. In addition, in experiment [2], the MIC was over 256 µg/mL.

As for `O=[N+]([O-])c1ccc(C(O)Cn2cc([N+](=O)[O-])nc2Br)cc1` (racemic), the concentration for half-maximal inhibition (IC50) in experiment [1] was over 100 µg/mL. Moreover, the minimal inhibitory concentration (MIC) in experiment [2] is over 256 µg/mL.

For the compound `O=[N+]([O-])c1cn(CC(O)c2ccc(-c3ccccc3)cc2)c(Br)n1` (racemic), the 50% inhibitory concentration (IC50) in experiment [1] was over 100 µg/mL. Moreover, the MIC in experiment [2] was over 256 µg/mL.

In experiment [1], `O=[N+]([O-])c1cn(CC(O)c2ccccc2)c(Br)n1` (racemic) returned an IC50 of over 100 µg/mL. The minimal inhibitory concentration (MIC) in experiment [2] was over 256 µg/mL.

For the compound `Cc1ccc(C(O)Cn2cc([N+](=O)[O-])nc2Br)c(C)c1` (racemic), it took 22 µg/mL (≈ 64.7 µM) to reach half-maximal inhibition in experiment [1] (IC50). In addition, the MIC in experiment [2] is over 256 µg/mL.

As for `O=[N+]([O-])c1cn(CC(OCc2ccc(Cl)cc2)c2ccc(Cl)cc2Cl)cn1` (racemic), the concentration for half-maximal inhibition (IC50) in experiment [1] was over 16 µg/mL. Also, the minimum inhibitory concentration (MIC) in experiment [2] was over 256 µg/mL.

For the compound `Cc1nc([N+](=O)[O-])cn1CC(OCc1ccc(Cl)cc1)c1ccc(Cl)cc1Cl` (racemic), the IC50 in experiment [1] was over 31 µg/mL. In experiment [2], this compound displayed an MIC of over 256 µg/mL.

Consider `O=[N+]([O-])c1cn(CC(OCc2ccc(Cl)cc2)c2ccc(Cl)cc2Cl)c(Br)n1` (racemic), for which the half-inhibitory concentration (IC50) in experiment [1] is over 62.5 µg/mL. Moreover, in experiment [2], the minimal inhibitory concentration (MIC) was over 256 µg/mL.

With `O=[N+]([O-])c1cn(CC(OCc2ccc(Cl)cc2)c2ccc(F)cc2F)cn1` (racemic), the half-maximal inhibitory concentration (IC50) in experiment [1] is over 25 µg/mL. For the same compound, the minimal inhibitory concentration (MIC) in experiment [2] is over 256 µg/mL.

In the case of `O=[N+]([O-])c1cn(CC(OCc2ccc(Cl)cc2)c2ccc(F)cc2F)c(Br)n1` (racemic), in experiment [1], the half-maximal inhibitory concentration (IC50) is over 25 µg/mL. Besides, in experiment [2], the MIC was over 256 µg/mL.

`O=[N+]([O-])c1cn(CC(OCc2ccccc2F)c2ccc(Cl)cc2Cl)cn1` (racemic): the IC50 in experiment [1] was over 63 µg/mL. In experiment [2], this compound registered an MIC of over 256 µg/mL.

Regarding `O=[N+]([O-])c1cn(CC(OCc2ccc(F)cc2)c2ccc(Cl)cc2Cl)cn1` (racemic), the 50% inhibitory concentration (IC50) in experiment [1] was over 16 µg/mL. The compound also showed a minimal inhibitory concentration (MIC) in experiment [2] of over 256 µg/mL.

Compound `O=[N+]([O-])c1cn(CC(OCc2ccccc2F)c2ccc(Cl)cc2Cl)c(Br)n1` (racemic) showed a half-maximal inhibitory concentration (IC50) in experiment [1] of over 63 µg/mL. Also, the MIC in experiment [2] was over 256 µg/mL.

On to `O=[N+]([O-])c1cn(CC(OCc2ccc(F)cc2)c2ccc(Cl)cc2Cl)c(Br)n1` (racemic), for which, in experiment [1], the IC50 is over 16 µg/mL. The MIC in experiment [2] is over 256 µg/mL.

Consider `O=[N+]([O-])c1cn(CC(OCc2ccc(F)cc2F)c2ccc(Cl)cc2Cl)cn1` (racemic), for which, in experiment [1], the IC50 is over 25 µg/mL. The compound also displayed a minimal inhibitory concentration (MIC) in experiment [2] of over 256 µg/mL.

`O=[N+]([O-])c1cn(CC(OCc2cc(F)ccc2F)c2ccc(Cl)cc2Cl)cn1` (racemic) returned a half-inhibitory concentration (IC50) in experiment [1] of over 25 µg/mL. In experiment [2], the minimal inhibitory concentration (MIC) is over 256 µg/mL.

Take `O=[N+]([O-])c1cn(CC(OCc2ccc(OC(F)(F)F)cc2)c2ccc(Cl)cc2Cl)cn1` (racemic): the 50% inhibitory concentration (IC50) in experiment [1] was over 25 µg/mL. In experiment [2], this compound showed an MIC of over 256 µg/mL.

Compound `O=[N+]([O-])c1cn(CC(OCc2cc(F)cc(F)c2)c2ccc(Cl)cc2Cl)cn1` (racemic) gave an IC50 in experiment [1] of over 25 µg/mL. The MIC in experiment [2] was over 256 µg/mL.

In experiment [1], `O=[N+]([O-])c1cn(CC(OCc2cc(F)cc(F)c2)c2ccc(Cl)cc2Cl)c(Br)n1` (racemic) returned an IC50 of over 6 µg/mL. The compound further registered an MIC in experiment [2] of over 256 µg/mL.

`O=[N+]([O-])c1cn(CC(OCc2ccc(F)cc2)c2ccc(F)cc2F)cn1` (racemic) gave a half-inhibitory concentration (IC50) in experiment [1] of over 50 µg/mL. Moreover, in experiment [2], the MIC is over 256 µg/mL.

With `O=[N+]([O-])c1cn(CC(OCc2ccc(OC(F)(F)F)cc2)c2ccc(F)cc2F)cn1` (racemic), the IC50 in experiment [1] is over 50 µg/mL. For the same compound, the MIC in experiment [2] was over 256 µg/mL.

Consider `O=[N+]([O-])c1cn(CC(OCc2cc(F)cc(F)c2)c2ccc(F)cc2F)cn1` (racemic), for which the IC50 in experiment [1] is over 50 µg/mL. The compound further showed an MIC in experiment [2] of over 256 µg/mL.

Take `COc1nc([N+](=O)[O-])cn1CC(O)c1ccc(Cl)cc1Cl` (racemic): in experiment [1], the concentration for half-maximal inhibition (IC50) amounted to 100 µg/mL (≈ 301 µM). Further, the minimal inhibitory concentration (MIC) in experiment [2] is over 256 µg/mL.

`COc1nc([N+](=O)[O-])cn1CC(O)c1ccc(F)cc1F` (racemic) yielded an IC50 in experiment [1] of over 100 µg/mL. Also, the MIC in experiment [2] is over 256 µg/mL.

For the compound `COc1nc([N+](=O)[O-])cn1CC(O)c1ccc(F)cc1` (racemic), the concentration for half-maximal inhibition (IC50) in experiment [1] is over 100 µg/mL. Further, the MIC in experiment [2] is over 256 µg/mL.

As for `COc1nc([N+](=O)[O-])cn1CC(O)c1ccc(Cl)cc1` (racemic), the IC50 in experiment [1] was over 100 µg/mL. This compound also gave a minimal inhibitory concentration (MIC) in experiment [2] of over 256 µg/mL.

As to `COc1nc([N+](=O)[O-])cn1CC(O)c1ccc([N+](=O)[O-])cc1` (racemic), the concentration for half-maximal inhibition (IC50) in experiment [1] was over 100 µg/mL. Besides, in experiment [2], the MIC is over 256 µg/mL.

Turning to `COc1nc([N+](=O)[O-])cn1CC(O)c1ccc(-c2ccccc2)cc1` (racemic), the half-inhibitory concentration (IC50) in experiment [1] was over 100 µg/mL. For the same compound, in experiment [2], the minimal inhibitory concentration (MIC) was over 256 µg/mL.

Regarding `CSc1nc([N+](=O)[O-])cn1CC(O)c1ccc(Cl)cc1Cl` (racemic), the midpoint of inhibition in experiment [1], the IC50, lay at 59 µg/mL (≈ 169 µM). This compound gave an MIC in experiment [2] of over 256 µg/mL.

`COc1nc([N+](=O)[O-])cn1CC(O)c1ccccc1` (racemic) registered a 50% inhibitory concentration (IC50) in experiment [1] of over 100 µg/mL. In experiment [2], the minimal inhibitory concentration (MIC) is over 256 µg/mL.

The compound `COc1nc([N+](=O)[O-])cn1CC(O)c1ccc(C)cc1C` (racemic) returned an IC50 in experiment [1] of 84 µg/mL (≈ 288 µM). In addition, the minimal inhibitory concentration (MIC) in experiment [2] was over 256 µg/mL.

In turn, `COc1nc([N+](=O)[O-])cn1CC(OCc1ccc(Cl)cc1)c1ccc(Cl)cc1Cl` (racemic) displayed an IC50 in experiment [1] of over 8 µg/mL. Moreover, the MIC in experiment [2] was over 256 µg/mL.

In the case of `CSc1nc([N+](=O)[O-])cn1CC(OCc1ccc(F)cc1)c1ccc(Cl)cc1Cl` (racemic), the IC50 in experiment [1] was over 13 µg/mL. For the same compound, in experiment [2], the minimal inhibitory concentration (MIC) was over 256 µg/mL.

In experiment [1], `COc1nc([N+](=O)[O-])cn1CC(OCc1ccc(OC(F)(F)F)cc1)c1ccc(Cl)cc1Cl` (racemic) returned a half-maximal inhibitory concentration (IC50) of over 13 µg/mL. Also, the minimum inhibitory concentration (MIC) in experiment [2] was over 256 µg/mL.

With `COc1nc([N+](=O)[O-])cn1CC(OCc1ccc(Cl)cc1)c1ccc(F)cc1F` (racemic), the concentration for half-maximal inhibition (IC50) in experiment [1] is over 13 µg/mL. Also, the MIC in experiment [2] is over 256 µg/mL.

The compound `COc1nc([N+](=O)[O-])cn1CC(OCc1ccc(F)cc1)c1ccc(F)cc1F` (racemic) registered an IC50 in experiment [1] of over 25 µg/mL. The compound also returned an MIC in experiment [2] of over 256 µg/mL.

Regarding `COc1nc([N+](=O)[O-])cn1CC(OCc1ccc(OC(F)(F)F)cc1)c1ccc(F)cc1F` (racemic), the IC50 in experiment [1] is over 25 µg/mL. Further, the MIC in experiment [2] is over 256 µg/mL.

For `COc1nc([N+](=O)[O-])cn1CC(OCc1cc(F)cc(F)c1)c1ccc(Cl)cc1Cl` (racemic), the IC50 in experiment [1] is over 50 µg/mL. In addition, the MIC in experiment [2] is over 256 µg/mL.

In experiment [1], `COc1nc([N+](=O)[O-])cn1CC(OCc1ccc(F)cc1)c1ccc(Cl)cc1Cl` (racemic) displayed a concentration for half-maximal inhibition (IC50) of over 13 µg/mL. Moreover, in experiment [2], the MIC was over 256 µg/mL.

In turn, `CSc1nc([N+](=O)[O-])cn1CC(OCc1ccc(Cl)cc1)c1ccc(Cl)cc1Cl` (racemic) displayed an IC50 in experiment [1] of over 13 µg/mL. Moreover, the MIC in experiment [2] was over 256 µg/mL.

In turn, `CSc1nc([N+](=O)[O-])cn1CC(OCc1cc(F)cc(F)c1)c1ccc(Cl)cc1Cl` (racemic) gave a concentration for half-maximal inhibition (IC50) in experiment [1] of over 135 µg/mL. For the same compound, the minimum inhibitory concentration (MIC) in experiment [2] was over 256 µg/mL.

In experiment [1], `CSc1nc([N+](=O)[O-])cn1CC(OCc1ccc(Cl)cc1)c1ccc(F)cc1F` (racemic) yielded an IC50 of over 13 µg/mL. Moreover, the MIC in experiment [2] is over 256 µg/mL.

In experiment [2], `Clc1ccc(COC(Cn2ccnc2)c2ccc(Cl)cc2Cl)cc1` (stereo not drawn) [ECONAZOLE] yielded an MIC of 16 µg/mL (≈ 41.9 µM).

For the compound `O=[N+]([O-])c1cn2c(n1)OC[C@@H](OCc1ccc(OC(F)(F)F)cc1)C2` [PRETOMANID], the MIC in experiment [2] was over 256 µg/mL.
